In publication PMC5120626 (Dermatology and Therapy, 2016):
Each block holds one compound with its values, some of them ahead of it.

Assays:
[1] = tested on: IL-8 release from primary epidermal keratinocytes; test: Keratinocyte IL-8 release; format: cell-based, human; conditions: relative to ingenol disoxate
Summary of the method: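 Primary adult human epidermal keratinocytes seeded at 1 × 10^4 cells/well in serum-free EpiLife with HKGS, overnight at 37 °C. Titrated test compound applied for 6 h. Secreted IL-8 measured by MSD 4-spot plates or HTRF. The EC50 is the concentration giving 50% of the maximum reached by a reference ingenol ester, from four experiments.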

Neutrophil granulocytes = test: Neutrophil granulocyte respiratory burst; format: cell-based; conditions: relative to ingenol disoxate
Summary of the method: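 Human neutrophils isolated from buffy coats by sedimentation, Lymphoprep density centrifugation and erythrocyte lysis. Plated at 2.5 × 10^5 cells/well in HBSS with Ca2+/Mg2+, 0.1% BSA and 5 mM glucose. Titrated test compound premixed with 10 µM hydroethidine for 40 min at ambient temperature; fluorescence ex 485/em 579 nm.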

[2] = Stability in phosphate buffer; format: physicochemical; conditions: phosphate buffer pH 7.4, 37 °C
UV-induced skin tumors = test: UV-induced skin cancer mouse model; format: in vivo; conditions: two consecutive days
B16 melanoma = B16 melanoma mouse model; format: in vivo; conditions: 0.1% in hydroalcoholic gel, topical, two consecutive days; at 3 months
Summary of the method: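 Female C57BL/6J mice aged 8–10 weeks received 5 × 10^5 B16 cells intradermally in the flank. Once nodules were visible, tumours were measured by caliper (volume […]) and mice split into cohorts of 8–10 with equal volumes. Treatment was topical, 20 µL of 0.1% hydroalcoholic gel on two consecutive days. The endpoint was a tumour above 250 mm3 or ulceration.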

[3] = Skin penetration in a Franz chamber diffusion set-up; format: in vitro ADME, human; conditions: 21 h
Summary of the method: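 Full-thickness human abdominal skin in vertical Franz cells (2 cm orifice, nine cells per treatment) at 32 °C, with stirred EpiLife plus keratinocyte supplement as receptor. 0.1% w/v hydroalcoholic gel applied for 21 h. Surface excess removed, stratum corneum tape-stripped 12 times, then epidermis and dermis heat-separated and quantified. LOQ 3 ng/biopsy; Mann–Whitney comparison.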

[4] = tested on: primary epidermal keratinocytes; test: Keratinocyte proliferation; format: cell-based, human; conditions: concentrations from 100 nM to 10 µM; 72 h
Summary of the method: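 Primary adult human epidermal keratinocytes (log phase) at 4 × 10^3 cells/well in serum-free EpiLife with HKGS, overnight at 37 °C. Exposed to titrated test compound for 72 h. Proliferation read as DNA content with CyQUANT Direct stain. Percent inhibition normalised to 1 µM geldanamycin.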

[5] = First tier chemical stability assessment in aqueous buffer; format: physicochemical; conditions: aqueous buffer pH 7.4; 16 h, room temperature
[6] = tested on: keratinocyte differentiation markers (INVL, TGM1, FLG, LOR) in primary human epidermal keratinocytes; test: Real-time quantitative PCR of keratinocyte differentiation markers; format: cell-based
Summary of the method: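 Primary human epidermal keratinocytes in low-calcium EpiLife (0.06 mM CaCl2) were given 100 nM test compound for 72 h, with or without 500 nM bisindolylmaleimide I for 30 min beforehand. High-calcium medium (1.8 mM) served as the differentiation reference. KRT1, KRT10, INVL, TGM1, FLG and LOR measured by qPCR, normalised to PPIA, RPLP0, GAPDH and TBP and expressed relative to vehicle. Two donors.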

Distribution coefficient = format: physicochemical; conditions: octanol/citrate buffer, pH 3
[7] = Local skin reaction in guinea pigs; format: in vivo, guinea pig; conditions: single topical application, 0.015% and 0.05% gel; hairless guinea pigs
Summary of the method: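 Seven female IAF hairless guinea pigs (Crl:HA-Hr Hr) received 10 µL of 0.015% or 0.05% gel, or vehicle, on five 2 cm2 flank fields, one condition per field. LSR was scored daily for up to 4 days as a composite of edema, erythema, ulceration and subcutaneous bleeding. Four animals were killed at 24 h for 4 mm punch biopsies and H&E sections.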

[8] = tested on: primary epidermal keratinocytes; test: Keratinocyte viability and caspase 3/7 activation; format: cell-based, human; conditions: growth-arresting concentrations (100 nM and above); 72 h
[9] = Stability in hydroalcoholic gel; format: physicochemical; conditions: for Largest single impurity (5-isomer re-arrangement product): 0.05% w/v gel, 25 °C/60%RH
Summary of the method: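 Hydroalcoholic gel at pH 2.8 in citrate buffer, containing benzyl alcohol and isopropanol. For assay, 0.4 g gel was dispersed in 0.1% phosphoric acid/acetonitrile 50:50 and diluted to 10.0 mL. Reverse-phase UHPLC on an HSS C18 column with a 50–95% acetonitrile gradient and UV at 220 nm, against an external reference standard. Run in duplicate.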

[10] = cited from earlier work

20-isomer in equilibrated mixture [2]: 86–88%
SMILES: CCc1noc(CC)c1C(=O)OC1C(CO)=CC2C(=O)C3(C=C(C)C(O)C13O)C(C)CC1C2C1(C)C (stereo not shown) [compound 8, Ingenol-5-(3,5-Diethylisoxazole-4-Carboxylate)]
fold less potent in IL-8 release assay [1]: approximately tenfold
fold less potent in neutrophil activation assay (Neutrophil granulocytes): ~56 fold

SMILES: C/C=C(/C)C(=O)O[C@H]1C(C)=C[C@]23C(=O)[C@@H](C=C(CO)[C@@H](O)[C@]12O)[C@H]1[C@@H](C[C@H]3C)C1(C)C [Ingenol mebutate, Ingenol 3-Angelate]
antitumor effect (UV-induced skin tumors; 0.05% gel): slightly weaker effect
antitumor effect (UV-induced skin tumors; 0.1% gel): comparable effect
tumor clearance (UV-induced skin tumors; topical gel, SKH1 mice, largely maintained 5 weeks post treatment): more than 50%
animals remaining tumor free (overall tumor free survival) (B16 melanoma): 45%
epidermal relative to dermal concentration ([3]; 0.1% gel): more than 100 fold
Dermal exposure level ([3]; 0.1% in hydroalcoholic gel, topical): 364 ± 64 nM
epidermal concentration level ([3]; 0.1% in hydroalcoholic gel, topical, stratum corneum removed): 100 µM
growth inhibition [4]: Total growth inhibition without obvious signs of toxicity
compound recovered [5]: 60%
transcription of intermediate (INVL) and late (TGM1, FLG, LOR) keratinocyte differentiation markers ([6]; 100 nM, 72 h, low calcium medium): stimulated transcription
logD at 24 h (Distribution coefficient): 3.5
local skin reaction (LSR) [7]: robust LSR response
time of peak local skin reaction [7]: 24 h
cytotoxicity or apoptosis (viability, caspase 3/7) [8]: No signs of cytotoxicity or apoptosis
decrease of concentration ([9]; 0.05% gel, after 6 months storage at 25 °C/60%RH): 8.0 % of label claim
Largest single impurity (5-isomer re-arrangement product) ([9]; 6 months): 5.1 area %
Largest single impurity (5-isomer re-arrangement product) ([9]; Start): 0.2 area %

SMILES: CC1=C[C@]23C(=O)[C@@H](C=C(CO)[C@@H](O)[C@]2(O)[C@H]1O)[C@H]1[C@@H](C[C@H]3C)C1(C)C [Ingenol]
biological activity [10]: lacks biological activity

stability over time ([2]; 24 h): did not change over time
SMILES: CCc1noc(CC)c1C(=O)OCC1=CC2C(=O)C3(C=C(C)C(O)C3(O)C1O)C(C)CC1C2C1(C)C (stereo not shown) [compound 9, Ingenol-20-(3,5-Diethylisoxazole-4-Carboxylate)]
fold less potent in IL-8 release assay [1]: at least 150 fold
fold less potent in neutrophil activation assay (Neutrophil granulocytes): at least 150 fold

SMILES: CN(C)CCCn1cc(C2=C(c3c[nH]c4ccccc34)C(=O)NC2=O)c2ccccc21 [bisindolylmaleimide-1, bisindolylmaleimide I]
effect of pretreatment on marker induction by ingenol derivatives ([6]; 500 nM, 30 min pre-incubation before 100 nM ingenol derivatives): abolished
